Measured values as given in ChEMBL document CHEMBL5385911, “Exploring the Dispersion and Electrostatic Components in Arene-Arene Interactions between Ligands and G4 DNA to Develop G4-Ligands” (J Med Chem, 2024).
In brackets after ≈: the same amount, converted by molar mass. Blank lines part the entries; values can stand above or below the molecule they belong to. Activity calls are given as the source filed them. No cut-off for these calls is given here.

Key:
[1] = Solubility of the compound at pH 7.4; assay type: physicochemical; settings: buffer
Quadruplex DNA [2] = experiment: Stabilization of fluorescently labelled c-Myc G4-quadruplex Pu22 DNA (unknown origin) assessed as increase in thermal stability of DNA structure at 40 equiv. by FRET melting assay; assay type: nucleic-acid assay
Outline: (§1)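 Pu22 (FAM/TAMRA, 0.2 μM), folded in 10 mM lithium cacodylate pH 7.4, 2 mM KCl, 98 mM LiCl. Ligand at 5, 10, 25 or 40 equivalents. Heated 10–95 °C; donor emission at 516 nm (excitation 492 nm) normalized. Tm taken at 0.5 normalized emission; ΔTm is Tm with ligand minus Tm without ligand. Duplicate wells.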

Quadruplex DNA [3] = experiment: Stabilization of G4-quadruplex PEPu24T DNA (unknown origin) assessed as inhibition of Taq DNA polymerase activity by measuring full length DNA product at 0.24 uM pretreated for 10 mins followed by incubation with dNTPs for 15 mins by PAGE analysis; assay type: nucleic-acid assay; set-up: scale not given: the % may be the effect or the level left; settings: time 25.0 min
Outline: (§2)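 Template made by annealing TET-labelled 25 nt primer (1 μM final) to PEPu24T (1.25 μM final) in 100 mM KCl. Reaction: 40 nM template, Taq buffer pH 8.8 with 50 mM KCl, 25 mM MgCl2, 0.05 U Taq. Compound preincubated on ice 10 min; dNTPs (100 μM) added, 37 °C 15 min. Denaturing 12% urea/formamide PAGE; full-length product expressed as % of no-compound sample; SD of ≥2 independent experiments.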

[4] = Stabilization of double stranded PEPu24T mut DNA (unknown origin) assessed as inhibition of Taq DNA polymerase activity by measuring reduction in full length DNA product at 6 uM pretreated for 10 mins followed by incubation with dNTPs for 15 mins by PAGE analysis; settings: time 25.0 min
Outline: (§3)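 Non-G4 control template: TET-labelled 25 nt primer (1 μM final) annealed to mutated PEPu24T mut (1.25 μM final) in 100 mM KCl. 40 nM template, Taq buffer pH 8.8, 25 mM MgCl2, 0.05 U Taq. Compound on ice 10 min, then 100 μM dNTPs at 37 °C 15 min. Denaturing PAGE; full-length product as % of no-compound sample.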

Quadruplex DNA [5] = experiment: Stabilization of 5'-FAM and 3'-TAMRA labelled c-Myc G4-quadruplex Pu24T DNA (unknown origin) assessed as increase in thermal stability of DNA structure at 5 to 40 equiv. by FRET melting assay; settings: dose 5-40 equiv
Quadruplex DNA [6] = experiment: Binding affinity to c-Myc G4-quadruplex Pu22 DNA (unknown origin) assessed as change in entropy by isothermal titration calorimetry; assay type: nucleic-acid assay
Outline: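 Reverse titration: cell holds 20 μM ligand, syringe 120 μM prefolded G4 DNA, 20 injections in 10 mM potassium phosphate, 100 mM KCl, pH 7.4, at 19 °C. First injection 0.5 μL, then 2 μL, 120 s spacing, 1000 rpm, high-feedback mode. Data fitted to one-site binding model.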

Quadruplex DNA [7] = experiment: Stabilization of G4-quadruplex PEPu24T DNA (unknown origin) assessed as inhibition of Taq DNA polymerase activity by measuring reduction in full length DNA product at 0.048 uM pretreated for 10 mins followed by incubation with dNTPs for 15 mins by PAGE analysis; assay type: nucleic-acid assay; settings: time 25.0 min; outline: as §2
Quadruplex DNA [8] = experiment: Stabilization of G4-quadruplex PEPu24T DNA (unknown origin) assessed as inhibition of Taq DNA polymerase activity by measuring reduction in full length DNA product at 0.24 uM pretreated for 10 mins followed by incubation with dNTPs for 15 mins by PAGE analysis; assay type: nucleic-acid assay; settings: time 25.0 min; outline: as §2
[9] = Stabilization of double stranded PEPu24T mut DNA (unknown origin) assessed as inhibition of Taq DNA polymerase activity by measuring reduction in full length DNA product at >4 uM pretreated for 10 mins followed by incubation with dNTPs for 15 mins by PAGE analysis; settings: time 25.0 min; outline: as §3
Quadruplex DNA [10] = experiment: Binding affinity to c-Myc G4-quadruplex Pu22 DNA (unknown origin) at 0.7 equivalent by NMR titration analysis; assay type: nucleic-acid assay; settings: dose 0.7 equiv
Outline: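 Pu22 folded at 100 μM in 10 mM potassium phosphate pH 7.4, 35 mM KCl (95 °C 10 min, cooled overnight). 10% D2O added, giving 90 μM DNA. Compound added stepwise in increasing equivalents. 1D 1H spectra with excitation sculpting, 256 scans, 298 K, 850 MHz.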

Quadruplex DNA [11] = experiment: Stabilization of fluorescently labelled G4-quadruplex c-KIT2 DNA (unknown origin) assessed as increase in thermal stability of DNA structure at 2 uM by FRET melting assay; assay type: nucleic-acid assay
Outline: (§4)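 0.2 μM FAM/TAMRA dual-labelled oligonucleotide, prefolded in 10 mM lithium cacodylate pH 7.4, 10 mM KCl, 90 mM LiCl (95 °C 10 min, then ≥1 h cold). Ligand added and sample heated from 10 to 95 °C; donor emission at 516 nm (excitation 492 nm) normalized. Tm taken at 0.5 normalized emission; ΔTm is Tm with ligand minus Tm without ligand. Duplicate wells.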

Quadruplex DNA [12] = experiment: Stabilization of fluorescently labelled G4-quadruplex 25Ceb DNA (unknown origin) assessed as increase in thermal stability of DNA structure at 2 uM by FRET melting assay; assay type: nucleic-acid assay; outline: as §4
Quadruplex DNA [13] = experiment: Stabilization of fluorescently labelled G4-quadruplex Bcl2 DNA (unknown origin) assessed as increase in thermal stability of DNA structure at 2 uM by FRET melting assay; assay type: nucleic-acid assay; outline: as §4
Quadruplex DNA [14] = experiment: Stabilization of fluorescently labelled G4-quadruplex 21G DNA (unknown origin) assessed as increase in thermal stability of DNA structure at 2 uM by FRET melting assay; assay type: nucleic-acid assay; outline: as §4
Quadruplex DNA [15] = experiment: Stabilization of fluorescently labelled G4-quadruplex Bom17 DNA (unknown origin) assessed as increase in thermal stability of DNA structure at 2 uM by FRET melting assay; assay type: nucleic-acid assay; outline: as §4
Quadruplex DNA [16] = experiment: Stabilization of fluorescently labelled G4-quadruplex Tba DNA (unknown origin) assessed as increase in thermal stability of DNA structure at 2 uM by FRET melting assay; assay type: nucleic-acid assay; outline: as §4
Quadruplex DNA [17] = experiment: Stabilization of fluorescently labelled c-Myc G4-quadruplex Pu22 DNA (unknown origin) assessed as increase in thermal stability of DNA structure at 2 uM in presence of double stranded competitor DNA ds26 by FRET melting assay; assay type: nucleic-acid assay
Outline: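 Competition melting: 0.2 μM labelled Pu22 in 10 mM lithium cacodylate pH 7.4, 2 mM KCl, 98 mM LiCl, with ligand plus 0–100 equivalents of ds26 duplex competitor. Heated 10–95 °C; FAM emission normalized. Tm taken at 0.5 normalized emission; ΔTm is Tm with ligand minus Tm without ligand. SD of at least six independent experiments.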

dsDNA = experiment: Binding affinity to 5'-Cy5-labelled double stranded DNA ds26 (unknown origin) by microscale thermophoresis analysis; assay type: nucleic-acid assay
Outline: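 Cy5-labelled DNA held at 25 nM, folded in 10 mM phosphate, 100 mM KCl, pH 7.4 (95 °C 5 min, cooled to room temperature). Ligand in 16 1:3 dilutions in 10 mM phosphate pH 7.4, 100 mM KCl, 0.05% Tween20. Capillary fluorescence read at 20% LED power; change in fluorescence versus ligand concentration fitted by nonlinear equation for binding constant.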

Quadruplex DNA [18] = experiment: Stabilization of G4-quadruplex DNA in human HeLa cells assessed as increase in BG4-positive cell nuclei at 1 to 2 uM incubated for 24 hrs by immunofluorescence microscopy; assay type: functional, cell-based; settings: dose 1-2 µM
Outline: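 HeLa cells (60,000 on coverslips) treated 24 h. Cells fixed in 2% paraformaldehyde, permeabilized in 0.1% Triton X-100, blocked in 2% milk. Stained with BG4–FLAG (1/3000), rabbit anti-FLAG, then Alexa594 anti-rabbit, each 1 h at 37 °C; nuclei stained with DAPI. BG4 foci per nucleus counted, 90–166 cells per condition. Welch-corrected t tests on ln-transformed data; mean ± 2SD shown.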

Quadruplex DNA [19] = experiment: Stabilization of fluorescently labelled c-Myc G4-quadruplex Pu22 DNA (unknown origin) assessed as increase in thermal stability of DNA structure at 5 to 40 equiv. by FRET melting assay; assay type: nucleic-acid assay; settings: dose 5-40 equiv; outline: as §1
Quadruplex DNA [20] = experiment: Stabilization of G4-quadruplex PEPu24T DNA (unknown origin) assessed as inhibition of Taq DNA polymerase activity by measuring reduction in full length DNA product at 0.048 to 6 uM pretreated for 10 mins followed by incubation with dNTPs for 15 mins by PAGE analysis; assay type: nucleic-acid assay; settings: dose 0.048-6 µM, time 25.0 min; outline: as §2

Compound: COc1ccc2nc(Nc3nc(C)cc(C)n3)nc(C)c2c1
solubility [1]: 134 µM (≈ 39.6 µg/mL)
Activity [4]: inactive

Compound: Cc1cc(NCCCN(C)C)nc(Nc2ncc3ccccc3n2)n1
solubility [1]: 858 µM (≈ 290 µg/mL)
Activity (Quadruplex DNA [3]): 65%
Activity [4]: inactive
Activity (Quadruplex DNA [5]): Active

Compound: Cc1cc(NCCCN(C)C)nc(Nc2nc3cc(C)c(C)cc3nc2C)n1
Activity (Quadruplex DNA [19]): Active
Activity [4]: inactive
Activity (Quadruplex DNA [20]): Active
Activity (Quadruplex DNA [5]): Active

Compound: Cc1cc(C)nc(Nc2nc(C)c3cc(Cl)ccc3n2)n1
Activity [4]: inactive

The next lines start with results.

solubility [1]: 858 µM (≈ 314 µg/mL)
Activity (Quadruplex DNA [2]): Active
Activity (Quadruplex DNA [3]): 30%
Activity [4]: inactive
Activity (Quadruplex DNA [5]): Active
Compound: Cc1ccc2nc(Nc3nc(C)cc(NCCCN(C)C)n3)nc(C)c2c1

solubility [1]: 858 µM (≈ 326 µg/mL)
-TdeltaS (Quadruplex DNA [6]): 1.85 kcal/mol
inhibition (Quadruplex DNA [7]): 50%
inhibition (Quadruplex DNA [8]): 100%
Activity [9]: Active
Activity (Quadruplex DNA [10]): Active
Activity (Quadruplex DNA [11]): Active
Activity (Quadruplex DNA [12]): Active
Activity (Quadruplex DNA [13]): Active
Activity (Quadruplex DNA [14]): Active
Activity (Quadruplex DNA [15]): Active
Activity (Quadruplex DNA [16]): inactive
Activity (Quadruplex DNA [17]): Active
Activity (dsDNA): inactive
Activity (Quadruplex DNA [5]): Active
Compound: Cc1cc(C)c2nc(Nc3nc(C)cc(NCCCN(C)C)n3)nc(C)c2c1
Activity (Quadruplex DNA [18]): Active

solubility [1]: 858 µM (≈ 331 µg/mL)
Activity (Quadruplex DNA [2]): Active
Activity [4]: inactive
Activity (Quadruplex DNA [5]): Active
Compound: Cc1cc(NCCCN(C)C)nc(Nc2nc(C)c3cc(Cl)ccc3n2)n1
